This is an account of results in publication PMC9827907 (Chemmedchem, 2022).

Molecules are shown by their SMILES. Read-outs that look alike come from different tables or passages of the source.

One data set relates to P. falciparum 3D7. Kind of data set: In vitro P. falciparum viability assay, 3D7 strain, 72-hour SYBR green. It counts as cell-based, Plasmodium falciparum. Conditions: for IC50: Plasmodium falciparum, 3D7, 72 h, read-out: 3D7 IC50. Put shortly:
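Asexual blood-stage growth inhibition was measured on the 3D7 strain with 72 h exposure to test compound. IC50 values are geometric mean ± SEM of at least two independent experiments.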

Data set [1] can be described thus: Metabolic stability study using human liver microsomes. It counts as in vitro ADME. The following applies: pooled human liver microsomes.
Data set [2] has as its system P. falciparum Dd2 (PfeEF2). In words: In vitro intraerythrocytic antimalarial activity, lab adapted strain Dd2. It counts as cell-based. The following applies: Plasmodium falciparum, DD2, read-out: IC50, Dd2 (PfeEF2). The procedure, abridged:
(§1)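 Intraerythrocytic asexual-stage activity was measured against laboratory resistant lines, with resistance mutations introduced into a Dd2 wild-type background. Fold shift was taken relative to Dd2 wild type. Strain-matched reference inhibitors were tested on Dd2 wild type and on the mutant lines. Values are means of at least two independent experiments.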

For another data set, the system named is P. falciparum Dd2 (wt). In words: In vitro intraerythrocytic antimalarial activity, Dd2. It counts as cell-based, Plasmodium falciparum.
In data set [3] the test system is P. falciparum clone E5 (PfeEF2 E134D). In words: 72 hour concentration-response assay, M5717-selected clone E5. The format is cell-based, Plasmodium falciparum. The procedure, abridged:
(§2)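 Drug-selected P. falciparum clones carry PfeEF2 point mutations in the chloroquine-resistant Dd2-B2 background and are compared with the parental Dd2-B2 clone. […] Each clone was tested against parent by unpaired t test with Welch's correction.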

For data set [4], the system named is P. falciparum clone G12 (PfeEF2 L507S). In words: 72 hour concentration-response assay, MMV692140-selected clone G12. The following applies: vs parental Dd2-B2, Figure 3. It counts as cell-based, Plasmodium falciparum. The procedure, abridged:
as §2

The test system of data set [5] is P. falciparum clone A3 (PfeEF2 Y719C). Kind of data set: 72 hour concentration-response assay, MMV692140-selected clone A3. Conditions: vs parental Dd2-B2, Figure 3. The format is cell-based, Plasmodium falciparum. The procedure, abridged:
as §2

Data set [6] deals with P. falciparum clone D6 (PfeEF2 Y186N). Kind of data set: 72 hour concentration-response assay, M5717-selected clone D6. The format is cell-based, Plasmodium falciparum. The procedure, abridged:
as §2

Data set [7] deals with P. falciparum clone F8 (PfeEF2 L775F). Kind of data set: 72 hour concentration-response assay, M5717-selected clone F8. The format is cell-based, Plasmodium falciparum. The procedure, abridged: as §2
Data set [8] concerns P. falciparum clone D3 (PfeEF2 F770L). Kind of data set: 72 hour concentration-response assay, MMV692140-selected clone D3. The format is cell-based, Plasmodium falciparum. The following applies: IC50 vs Dd2-B2 parent. Put shortly: as §2
A further data set relates to P. falciparum Dd2. Kind of data set: 72-hour [3H]hypoxanthine incorporation assay, field adapted strain Dd2. It counts as cell-based. The following applies: Plasmodium falciparum, DD2, read-out: IC50, Dd2. The procedure, abridged:
(§3)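 Intraerythrocytic asexual-stage activity was measured against field-adapted drug-resistant P. falciparum strains. The drug-sensitive NF54 strain served as the wild-type reference, and fold shift was taken relative to NF54. Chloroquine and artesunate were run as control drugs.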

The test system of another data set is P. falciparum K1. In words: 72-hour [3H]hypoxanthine incorporation assay, field adapted strain K1. It counts as cell-based. The following applies: Plasmodium falciparum, K1, read-out: IC50, K1. Put shortly: as §3
For a further data set, the system named is P. falciparum TM90 C2b. Kind of data set: 72-hour [3H]hypoxanthine incorporation assay, field adapted strain TM90 C2b. The following applies: Plasmodium falciparum, TM90, read-out: IC50, TM90 C2b. The format is cell-based. The procedure, abridged: as §3
The test system of another data set is P. falciparum 7G8. Kind of data set: 72-hour [3H]hypoxanthine incorporation assay, field adapted strain 7G8. The format is cell-based. Conditions: Plasmodium falciparum, 7G8, read-out: IC50, 7G8. Put shortly:
as §3

For a further data set, the system named is P. falciparum Cam3.I. Kind of data set: 72-hour [3H]hypoxanthine incorporation assay, field adapted strain Cam3.I. It counts as cell-based. The following applies: Plasmodium falciparum, read-out: IC50, Cam3.I. The procedure, abridged:
as §3

Data set [9] relates to P. falciparum Dd2 (Pfpi4k). Kind of data set: In vitro intraerythrocytic antimalarial activity, lab adapted strain Dd2. It counts as cell-based, Plasmodium falciparum. Put shortly: as §1
Data set [10] has as its system P. falciparum Dd2 (Pfdhodh). The description is as above. It counts as cell-based, Plasmodium falciparum. Put shortly: as §1
Data set [11] deals with P. falciparum Dd2 (Pfcytb). The data set is described as above. It counts as cell-based, Plasmodium falciparum. Put shortly:
as §1

Setting [12] is: Plasmodium falciparum, DD2, read-out: IC50, Dd2 (wt).

`Cc1ccccc1-n1nnnc1N1CCC(C(=O)N2CCCc3ccccc32)CC1` [Compound 8, (3,4-Dihydroquinolin-1(2H)-yl)(1-(1-(o-tolyl)-1H-tetrazol-5-yl)piperidin-4-yl)methanone]: in the data set on P. falciparum 3D7, the IC50 was determined as 1400 ± 20 nM.
Same read-out and setting: then `N#Cc1ccc2c(c1)N(C(=O)C1CCN(c3nnnn3-c3ccccc3)CC1)CCC2` [Compound 22], with greater than 25000 nM.
`O=C(C1CCN(c2nnnn2C2CCCC2)CC1)N1CCCc2ccccc21` [Compound 28, (1-(1-cyclopentyl-1H-tetrazol-5-yl)piperidin-4-yl)(3,4-dihydroquinolin-1(2H)-yl)methanone]: the IC50 in the data set with P. falciparum 3D7 came out at 3300 ± 480 nM. The compound also displayed a microsomal CLint at 1 µM in data set [1] greater than 400 µL/min/mg.
For `O=C(C1CCN(c2nnnn2C2CCCCC2)CC1)N1CCCc2ccccc21` [Compound 29], in that order: 3500 ± 20 nM and greater than 400 µL/min/mg.
As to `O=C(NCCN1CCCC1)c1cc(-c2ccc(CN3CCOCC3)cc2)nc2ccc(F)cc12` [Compound M5717], the IC50 came out at 3100 nM in data set [2]; 2 nM in the data set with P. falciparum Dd2 (wt) (setting [12]); 5.8 nM in data set [3] (Plasmodium falciparum, 72 h, read-out: IC50, clone E5); 3100 nM in data set [6] (Plasmodium falciparum, D6, 72 h, read-out: IC50, clone D6); 660 nM in data set [7] (Plasmodium falciparum, 72 h, read-out: IC50, clone F8). In addition, the “Fold shift, clone E5” value in data set [3] (IC50 vs Dd2-B2 parent) came to 27x fold. In data set [4], the “Cross resistance of compound 2-selected clone G12” value is “not cross‐resistant”. In addition, the “Cross resistance of compound 2-selected clone A3” value in data set [5] is recorded as “not cross‐resistant”. In addition, the “Fold shift, clone D6” value in data set [6] (IC50 vs Dd2-B2 parent) amounted to 14700x fold. The “Fold shift, clone F8” value in [7] (IC50 vs Dd2-B2 parent) worked out at 3100x fold. In addition, in data set [8], the “Fold shift, clone D3” value is listed as 1.6 fold.
With `C[C@H]1[C@H](OC(=O)CCC(=O)O)O[C@@H]2O[C@@]3(C)CC[C@H]4[C@H](C)CC[C@@H]1[C@@]24OO3` [Artesunate], the IC50 in the data set with P. falciparum Dd2 is 6 nM; in the data set with P. falciparum K1 it was 2 nM; in the data set on P. falciparum TM90 C2b, 5 nM; in the data set with P. falciparum 7G8 it was 2 nM; with P. falciparum Cam3.I, 11 nM.
With `O=C(C1CCN(c2nnnn2-c2ccccc2)CC1)N1CCCc2cc(Cl)ccc21` [Compound 20, (6-Chloro-3,4-dihydroquinolin-1(2H)-yl)(1-(1-phenyl-1H-tetrazol-5-yl)piperidin-4-yl)methanone], the IC50 with P. falciparum 3D7 is greater than 25000 nM.
On to `O=C(C1CCN(c2nnnn2-c2ccc(N3CCCC3)cc2)CC1)N1CCCc2c(Cl)cccc21` [Compound 33], for which, in the data set on P. falciparum 3D7, the IC50 amounted to 110 ± 10 nM. The compound further gave a microsomal CLint at 1 µM in data set [1] greater than 400 µL/min/mg.
For `O=C(C1CCN(c2nnnn2-c2ccc(F)cc2)CC1)N1CCOc2ccccc21` [Compound 30], in that order: 8900 ± 1400 nM and 83 µL/min/mg.
With `CC(C)n1nnnc1N1CCC(C(=O)N2CCCc3ccccc32)CC1` [Compound 27, (3,4-Dihydroquinolin-1(2H)-yl)(1-(1-isopropyl-1H-tetrazol-5-yl)piperidin-4-yl)methanone], in the data set on P. falciparum 3D7, the IC50 turned out to be 5600 ± 920 nM. In [1], the microsomal CLint at 1 µM came out at 135 µL/min/mg.
On to `O=C(C1CCN(c2nnnn2-c2ccccc2)CC1)N1CCCc2ccc(Cl)cc21` [Compound 23, (7-Chloro-3,4-dihydroquinolin-1(2H)-yl)(1-(1-phenyl-1H-tetrazol-5-yl)piperidin-4-yl)methanone], for which the IC50 in the data set with P. falciparum 3D7 is greater than 25000 nM.
`CCN(CC)CCCC(C)Nc1ccnc2cc(Cl)ccc12` (centres unmarked) [Chloroquine]: the half-inhibitory concentration (IC50) with P. falciparum Dd2 came out at 160 nM; with P. falciparum K1 it was 200 nM; in the data set on P. falciparum TM90 C2b it was 140 nM; with P. falciparum 7G8, 80 nM; with P. falciparum Cam3.I it was 180 nM.
As to `O=C(C1CCN(c2nnnn2-c2ccc(N3CCCC3)cc2)CC1)N1CCCc2c(F)cccc21` [Compound 36, (5-fluoro-3,4-dihydroquinolin-1(2H)-yl)(1-(1-(4-(pyrrolidin-1-yl)phenyl)-1H-tetrazol-5-yl)piperidin-4-yl)methanone], in the data set on P. falciparum 3D7, the IC50 amounted to 66 ± 8 nM. The “improvement of antimalarial asexual blood stage in vitro potency” value in the data set on P. falciparum 3D7 (relative to hit compound 2, 72-hour 3D7 assay) is recorded as 30 fold. In data set [1], this compound came in with a microsomal CLint at 1 µM greater than 400 µL/min/mg.
As to `COc1ccc(-n2nnnc2N2CCC(C(=O)N3CCCc4ccccc43)CC2)cc1` [Compound 7, (3,4-Dihydroquinolin-1(2H)-yl)(1-(1-(4-methoxyphenyl)-1H-tetrazol-5-yl)piperidin-4-yl)methanone], the IC50 in the data set on P. falciparum 3D7 is 900 ± 140 nM. This compound also registered a microsomal CLint at 1 µM in [1] of 521 µL/min/mg.
Regarding `O=C(C1CCN(c2nnnn2-c2ccccc2)CC1)N1CCCc2c(Cl)cccc21` [Compound 17, (5-Chloro-3,4-dihydroquinolin-1(2H)-yl)(1-(1-phenyl-1H-tetrazol-5-yl)piperidin-4-yl)methanone], the IC50 in the data set with P. falciparum 3D7 was determined as 600 ± 90 nM.
Turning to `O=C(C1CCN(c2nnnn2-c2ccc(N3CCCC3)cc2)CC1)N1CCOc2c(Cl)cccc21` [Compound 34], the IC50 with P. falciparum 3D7 turned out to be 1600 ± 81 nM. The same compound came in with a microsomal CLint at 1 µM in data set [1] of 296 µL/min/mg.
Consider `COc1ccc(-n2nnnc2N2CCC(C(=O)N3CCCc4c(Cl)cccc43)CC2)cc1` [Compound 31], for which the IC50 with P. falciparum 3D7 was found to be 700 ± 100 nM. In data set [1], this compound came in with a microsomal CLint at 1 µM greater than 400 µL/min/mg.
As for `CS(=O)(=O)c1ccc(-c2cnc(N)c(-c3ccc(C(F)(F)F)nc3)c2)cc1` [MMV390048], the concentration for half-maximal inhibition (IC50) with P. falciparum Dd2 (wt) (setting [12]) is 21.2 nM; in data set [9] (Plasmodium falciparum, DD2, read-out: IC50, Dd2 (Pfpi4k)), 102 nM. In data set [9] (vs Dd2 (wt)), the “fold shift, Dd2 (Pfpi4k)” value was determined as 4.8 fold.
For the compound `O=C(C1CCN(c2nnnn2-c2ccccc2)CC1)N1CCCc2ncccc21` [Compound 24, (3,4-Dihydro-1,5-naphthyridin-1(2H)-yl)(1-(1-phenyl-1H-tetrazol-5-yl)piperidin-4-yl)methanone], the IC50 in the data set with P. falciparum 3D7 amounted to 10200 ± 750 nM.
Turning to `COc1ccc(-n2nnnc2N2CCC(C(=O)N3CCOc4c(Cl)cccc43)CC2)cc1` [Compound 32], the IC50 in the data set with P. falciparum 3D7 is 3600 ± 1200 nM. In addition, the microsomal CLint at 1 µM in data set [1] came out at 78 µL/min/mg.
Turning to `O=C(C1CCN(c2nnnn2-c2ccccc2)CC1)N1CCCc2cnccc21` [Compound 25, (3,4-Dihydro-1,6-naphthyridin-1(2H)-yl)(1-(1-phenyl-1H-tetrazol-5-yl)piperidin-4-yl)methanone], the IC50 in the data set with P. falciparum 3D7 was determined as 10800 ± 650 nM.
As for `Cc1cc(Nc2ccc(S(F)(F)(F)(F)F)cc2)n2nc(C(C)(F)F)nc2n1` [DSM265], the concentration for half-maximal inhibition (IC50) in the data set with P. falciparum Dd2 (wt) (setting [12]) was 8 nM; in [10] (Plasmodium falciparum, DD2, read-out: IC50, Dd2 (Pfdhodh)), 143 nM. The “fold shift, Dd2 (Pfdhodh)” value in [10] (vs Dd2 (wt)) came to 18 fold.
Regarding `O=C(C1CCN(c2nnnn2-c2ccc(OC(F)(F)F)cc2)CC1)N1CCCc2ccccc21` [Compound 9], the IC50 in the data set with P. falciparum 3D7 was 5500 ± 860 nM.
As to `COc1cc2[nH]c(C)c(-c3ccc(Oc4ccc(OC(F)(F)F)cc4)cc3)c(=O)c2cc1Cl` [ELQ300], the IC50 worked out at 19 nM in the data set on P. falciparum Dd2 (wt) (read-out: IC50, Dd2 (wt), reference compounds) and 254 nM in data set [11] (read-out: IC50, Dd2 (Pfcytb), reference compound). In addition, the “fold shift, Dd2 (Pfcytb)” value in data set [11] (vs Dd2 (wt)) amounted to 13 fold.
